ChEMBL document CHEMBL3046220, “Bioactive saponin from tea seed pomace with inhibitory effects against Rhizoctonia solani” (J Agric Food Chem, 2010)

Key:
[1] = system: Rhizoctonia solani; assay: Antifungal activity against Rhizoctonia solani AG-4 assessed as inhibition of colony size at 2.5 ppm at 27 degC measured after 48 hr; type: functional; details: AG-4, 48 h
How it was run: (§1)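 R. solani AG-4 RST-04 was grown on potato dextrose agar plates at 27 °C for 48 h, with the reference fungicide tested across 0.25-250 ppm. Samples were dissolved in distilled water, and plates given distilled water alone served as control. Colony size was read as the mean of n = 8. Inhibition (%) = [(control colony size − treated colony size)/control colony size] × 100.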

[2] = system: Rhizoctonia solani; assay: Antifungal activity against Rhizoctonia solani AG-4 assessed as inhibition of mycelial growth at 27 degC measured after 48 hr; type: functional, organism-based
[3] = system: Rhizoctonia solani; assay: Antifungal activity against Rhizoctonia solani AG-4 assessed as inhibition of colony size at 250 ppm at 27 degC measured after 48 hr; type: functional; details: AG-4, 48 h; how it was run: as §1
[4] = system: Rhizoctonia solani; assay: Antifungal activity against Rhizoctonia solani AG-4 assessed as inhibition of colony size at 25 ppm at 27 degC measured after 48 hr; type: functional; details: AG-4, 48 h; how it was run: as §1
[5] = system: Rhizoctonia solani; assay: Antifungal activity against Rhizoctonia solani AG-4 assessed as inhibition of colony size at 0.25 ppm at 27 degC measured after 48 hr; type: functional; details: AG-4, 48 h; how it was run: as §1
[6] = system: Rhizoctonia solani; assay: Antifungal activity against Rhizoctonia solani AG-4 assessed as inhibition of colony size at 125 ppm at 27 degC measured after 48 hr; type: functional; details: AG-4, 48 h
How it was run: (§2)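 R. solani AG-4 RST-04 was kept on PDA slants. Samples were dissolved in distilled water, with distilled water as the control. Growth was on PDA plates at 27 °C for 48 h. Colony size was measured as mean ± SE (n = 8). Inhibition % = [(control colony size − treatment colony size)/control colony size] × 100. Groups were compared by Duncan's multiple-range test (p = 0.05).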

[7] = system: Rhizoctonia solani; assay: Antifungal activity against Rhizoctonia solani AG-4 assessed as inhibition of colony size at 100 ppm at 27 degC measured after 48 hr; type: functional; details: AG-4, 48 h; how it was run: as §2
[8] = system: Rhizoctonia solani; assay: Antifungal activity against Rhizoctonia solani AG-4 assessed as inhibition of colony size at 10 ppm at 27 degC measured after 48 hr; type: functional; details: AG-4, 48 h; how it was run: as §2
[9] = system: Rhizoctonia solani; assay: Antifungal activity against Rhizoctonia solani AG-4 assessed as inhibition of colony size at 30 ppm at 27 degC measured after 48 hr; type: functional; details: AG-4, 48 h; how it was run: as §2
[10] = system: Rhizoctonia solani; assay: Antifungal activity against Rhizoctonia solani AG-4 assessed as inhibition of colony size at 60 ppm at 27 degC measured after 48 hr; type: functional; details: AG-4, 48 h; how it was run: as §2

O=C(Nc1ccccc1)N(Cc1ccc(Cl)cc1)C1CCCC1 [PENCYCURON]
inhibition at 2.5 ppm [1]: 73.6% | IC50 [2]: < 0.25 ppm | inhibition at 250 ppm [3]: 81.9% | inhibition at 25 ppm [4]: 83.9% | inhibition at 0.25 ppm [5]: 66.6%

C[C@@H]1O[C@@H](OC[C@H]2O[C@@H](Oc3c(-c4ccc(O)cc4)oc4cc(O)cc(O)c4c3=O)[C@H](O[C@@H]3O[C@H](CO)[C@H](O)[C@H](O)[C@H]3O)[C@@H](O)[C@@H]2O)[C@H](O)[C@H](O)[C@H]1O [CAMELLIASIDE A]
IC50 [2]: > 125 ppm | inhibition at 125 ppm [6]: -14.7%

C[C@@H]1O[C@@H](OC[C@H]2O[C@@H](Oc3c(-c4ccc(O)cc4)oc4cc(O)cc(O)c4c3=O)[C@H](O[C@@H]3OC[C@@H](O)[C@H](O)[C@H]3O)[C@@H](O)[C@@H]2O)[C@H](O)[C@H](O)[C@H]1O [CAMELLIASIDE B]
IC50 [2]: > 125 ppm | inhibition at 125 ppm [6]: -14.5%

C/C=C(/C)C(=O)O[C@H]1CC(C)(C)C[C@H]2C3=CC[C@@H]4[C@@]5(C)CC[C@H](O[C@@H]6O[C@H](C(=O)O)[C@@H](O)[C@H](O[C@@H]7OC[C@H](O)[C@H](O)[C@H]7O[C@@H]7O[C@H](CO)[C@@H](O)[C@H](O)[C@H]7O)[C@H]6O[C@@H]6O[C@H](CO)[C@H](O)[C@H](O)[C@H]6O)[C@@](C)(C=O)[C@@H]5CC[C@@]4(C)[C@]3(C)C[C@@H](O)[C@@]12CO [CAMELLIASAPONIN B1]
IC50 [2]: 55.7 ppm | inhibition at 100 ppm [7]: 63.4% | inhibition at 10 ppm [8]: 6.43% | inhibition at 30 ppm [9]: 46.8% | inhibition at 60 ppm [10]: 56.5%
